{"data": "Assay results from different studies", "target": "Receptor-interacting serine/threonine-protein kinase 2 (RIPK2, Homo sapiens, UniProt O43353)", "note": "Protocols differ between the studies behind these lines."}
{"Structure (SMILES)": "CC(=O)N1CCC(c2ccc(C(=O)NC(=N)N)cc2C(F)(F)F)CC1", "assay": "cell-free assay, competition with immobilised ligand", "conditions": "1 µM", "endpoint": "remaining binding", "value": "100%"}
{"Structure (SMILES)": "COc1cc2ncnc(Nc3ccc(Oc4ccccc4)cc3)c2cc1OC", "assay": "cell-free assay", "conditions": "0.5 µM", "endpoint": "remaining signal", "value": "55.5%"}
{"Structure (SMILES)": "Cn1cnc(Br)c1C1=CN(c2ncnc3[nH]cnc23)CCS1", "assay": "enzyme activity, inhibitor, radiometric", "conditions": "50 nM", "endpoint": "inhibition", "value": "16.6%"}
{"Structure (SMILES)": "CC(C)(C)c1nc(-c2cccc(NS(=O)(=O)c3c(F)cccc3F)c2F)c(-c2ccnc(N)n2)s1", "assay": "enzyme activity, inhibitor, radiometric", "conditions": "1 µM", "endpoint": "remaining activity", "value": "5%"}
{"Structure (SMILES)": "Oc1cccc(-c2nc(N3CCOCC3)c3oc4ncccc4c3n2)c1", "assay": "enzyme activity, inhibitor", "conditions": "10 µM", "endpoint": "remaining activity", "value": "72%"}
{"Structure (SMILES)": "CC(=O)c1c(NS(C)(=O)=O)c2cc(-c3ccc(Cl)cc3)c(-c3ccc(Cl)cc3Cl)nc2n(C)c1=O", "assay": "cell-free assay, competition with immobilised ligand", "conditions": "1 µM", "endpoint": "remaining binding", "value": "96%"}
{"Structure (SMILES)": "CNCc1ccc(-c2cc(-c3nc(-c4ccc(S(=O)(=O)C(C)C)cc4)cnc3N)on2)cc1", "assay": "enzyme activity, inhibitor", "conditions": "0.4 µM", "endpoint": "inhibition", "value": "6%"}
{"Structure (SMILES)": "CNC(=O)c1cc(Oc2ccc(NC(=O)Nc3ccc(Cl)c(C(F)(F)F)c3)cc2)ccn1", "assay": "cell-free assay", "conditions": "0.5 µM", "endpoint": "remaining signal", "value": "86.2%"}
{"Structure (SMILES)": "Cc1sc(C(=O)NC2COC2)cc1-n1cc(NC(=O)Nc2c(F)cccc2Cl)cn1", "assay": "enzyme activity, inhibitor", "conditions": "10 µM", "endpoint": "remaining activity", "value": "89.3%"}
{"Structure (SMILES)": "CCCOc1ccc(OC)c(F)c1C(=O)c1ccc(C(=O)N[C@@H]2CNC[C@H]2NC(=O)c2ccc3[nH]ncc3c2)cc1", "assay": "enzyme activity, inhibitor", "conditions": "10 µM", "endpoint": "remaining activity", "value": "91%"}
{"Structure (SMILES)": "CCCOc1ccc([C@H]2[C@H](C(=O)O)[C@@H](c3ccc4c(c3)OCO4)CN2CC(=O)Nc2c(CC)cccc2CC)cc1", "assay": "cell-free assay, competition with immobilised ligand", "conditions": "1 µM", "endpoint": "remaining binding", "value": "100%"}
{"Structure (SMILES)": "CN1CC(Oc2cnc(C#N)cc2-c2ccn3nc(NC(=O)C4CC4)cc3c2)C1", "assay": "enzyme activity, inhibitor", "conditions": "1 µM", "endpoint": "inhibition", "value": "81%"}
{"Structure (SMILES)": "CCCS(=O)(=O)Nc1ccc(F)c(C(=O)c2c[nH]c3ncc(-c4ccc(Cl)cc4)cc23)c1F", "assay": "enzyme activity, inhibitor", "conditions": "1 µM", "endpoint": "inhibition", "value": "< 10%"}
{"Structure (SMILES)": "Cc1cc(NC(=O)c2cccc3cc(-c4cccc5[nH]nc(N)c45)ccc23)ccc1F", "assay": "enzyme activity, inhibitor", "conditions": "0.1 µM", "endpoint": "activity vs control", "value": "110%"}
{"Structure (SMILES)": "COc1ccc2c(c1)O[C@H](c1ccc(OC)c(OC)c1)C[C@@H]2NC(=O)C1(c2ccc3c(c2)OC(F)(F)O3)CC1", "assay": "cell-free assay, competition with immobilised ligand", "conditions": "1 µM", "endpoint": "remaining binding", "value": "100%"}
{"Structure (SMILES)": "CC(C)(O)[C@H]1CC[C@H](Nc2ccc3ncc(-c4cccc(C(F)(F)F)c4)n3n2)CC1", "assay": "enzyme activity, inhibitor", "conditions": "1 µM", "endpoint": "remaining activity", "value": "28.1%"}
{"Structure (SMILES)": "FC(F)(F)Oc1cccc(-c2cnc3ccc(-c4ccncc4)nn23)c1", "assay": "enzyme activity, inhibitor, radiometric", "conditions": "1 µM", "endpoint": "activity vs control", "value": "32%"}
{"Structure (SMILES)": "CCS(=O)(=O)c1cc2cc(C[C@@](O)(CC(C)(C)c3ccc(F)cc3C(N)=O)C(F)(F)F)[nH]c2cn1", "assay": "cell-free assay, competition with immobilised ligand", "conditions": "1 µM", "endpoint": "remaining binding", "value": "100%"}
{"Structure (SMILES)": "Cc1ccc(Nc2nccc(N(C)c3ccc4c(C)n(C)nc4c3)n2)cc1S(N)(=O)=O", "assay": "enzyme activity, inhibitor", "conditions": "0.5 µM", "endpoint": "remaining activity", "value": "68.2%"}
{"Structure (SMILES)": "Cn1c(=O)n(-c2ccc(C(C)(C)C#N)cc2)c2c3cc(-c4cnc5ccccc5c4)ccc3ncc21", "assay": "enzyme activity, inhibitor", "conditions": "10 µM", "endpoint": "remaining activity", "value": "28%"}
{"Structure (SMILES)": "COc1cc(Nc2cnc(C#N)c(O[C@H](C)CN(C)C)n2)ncc1-c1cnn(C)c1", "assay": "enzyme activity, inhibitor, radiometric", "conditions": "10 µM", "endpoint": "remaining activity", "value": "71%"}
{"Structure (SMILES)": "C[C@@H]1CCN(C(=O)CC#N)C[C@@H]1N(C)c1ncnc2[nH]ccc12", "assay": "cell-free assay, inhibitor", "conditions": "0.5 µM", "endpoint": "remaining signal", "value": "113%"}
{"Structure (SMILES)": "Cc1nccc(COC(=O)N2C[C@@H]3[C@@H](CNC(=O)c4ccc5[nH]nnc5c4)[C@@H]3C2)n1", "assay": "cell-free assay, competition with immobilised ligand", "conditions": "1 µM", "endpoint": "remaining binding", "value": "100%"}
{"Structure (SMILES)": "CCN(CC)CCNC(=O)c1c(C)[nH]c(/C=C2\\C(=O)Nc3ccc(F)cc32)c1C", "assay": "enzyme activity, inhibitor", "conditions": "0.3 µM", "endpoint": "inhibition", "value": "-10%"}
{"Structure (SMILES)": "O=C(O)[C@H]1[C@H](Cn2nnc3ccccc3c2=O)CC[C@@H]1C(=O)c1ccc(OCCC2CCOCC2)cc1", "assay": "cell-free assay, competition with immobilised ligand", "conditions": "1 µM", "endpoint": "remaining binding", "value": "100%"}
{"Structure (SMILES)": "COc1cc(/C=C/C(=O)CC(=O)/C=C/c2ccc(O)c(OC)c2)ccc1O", "assay": "enzyme activity, inhibitor", "conditions": "1 µM", "endpoint": "activity vs control", "value": "16%"}
{"Structure (SMILES)": "Cc1ccc(C(=O)NCc2ccsc2)cc1C#Cc1cn(C(C)C)c2ncnc(N)c12", "assay": "enzyme activity, inhibitor", "conditions": "1 µM", "endpoint": "activity vs control", "value": "14%"}
{"Structure (SMILES)": "CNCc1ccccc1-c1csc([C@@H](C)Nc2nc(C)nc3cc(OC)c(OC)cc23)c1", "assay": "cell-free assay, competition with immobilised ligand", "conditions": "1 µM", "endpoint": "remaining binding", "value": "100%"}
